In ChEMBL document CHEMBL2040734, “Benzothiazoles: search for anticancer agents” (2012):

How the values were obtained:
Type in all cases: functional
DU-145 = test: Cytotoxicity against human DU145 cells assessed as cell growth at 10 '-5 M after 48 hrs by sulforhodamine B assay; conditions: DU-145, 48 h, read-out: Activity
Method in brief: (§1)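 Primary one-dose screen across the NCI 60-line panel at 10 µM. Cells were grown in RPMI 1640 with 5% FBS and 2 mM L-glutamine and held 24 h before drug. Drug was diluted from a DMSO concentrate. Exposure was 48 h at 37 °C, 5% CO2. Cells were fixed with TCA and stained with SRB, with absorbance read at 515 nm. Percent growth was calculated against time-zero and untreated control.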

SW-620 = test: Cytotoxicity against human SW620 cells assessed as cell growth at 1 uM after 48 hrs by sulforhodamine B assay; conditions: SW-620, 48 h, read-out: Activity
A498 = test: Cytotoxicity against human A498 cells assessed as cell growth at 100 uM after 48 hrs by sulforhodamine B assay; conditions: A498, 48 h, read-out: Activity
Method in brief: (§2)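 NCI-60 five-dose screen. Cells were grown in RPMI 1640 with 5% FBS and 2 mM L-glutamine and preincubated 24 h. Compound (DMSO stock) was tested at 0.01, 0.1, 1, 10 and 100 µM for 48 h at 37 °C. Cells were fixed in situ with cold TCA (final 10%) and stained with 0.4% SRB. A515 was read, and percent growth was calculated against time-zero and control plates.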

UO-31 [1] = test: Cytotoxicity against human UO31 cells assessed as cell growth at 10 '-5 M after 48 hrs by sulforhodamine B assay; conditions: UO-31, 48 h, read-out: Activity
KM12 [2] = test: Cytotoxicity against human KM12 cells assessed as cell growth at 0.1 uM after 48 hrs by sulforhodamine B assay; conditions: KM12, 48 h, read-out: Activity
COLO 205 = test: Cytotoxicity against human COLO205 cells assessed as cell growth at 10 uM after 48 hrs by sulforhodamine B assay; conditions: COLO 205, 48 h, read-out: Activity; method in brief: as §2
KM12 [3] = test: Cytotoxicity against human KM12 cells assessed as cell growth at 100 uM after 48 hrs by sulforhodamine B assay; conditions: KM12, 48 h, read-out: Activity
EKVX = test: Growth inhibition of human EKVX cells after 48 hrs by sulforhodamine B assay
Method in brief: (§3)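 Adherent NCI-60 lines were grown in RPMI 1640 with 5% FBS and 2 mM L-glutamine, plated at 5000–40,000 cells/well and preincubated 24 h. They were then exposed to five concentrations (0.01–100 µM, from a DMSO stock) for 48 h at 37 °C, 5% CO2. Cells were fixed with cold TCA (10% final, 60 min, 4 °C) and stained with 0.4% SRB. Dye was solubilized in 10 mM Tris base and A515 read. GI50 was derived from time-zero, control and treated absorbances.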

SK-OV-3 [4] = test: Cytotoxicity against human SKOV3 cells assessed as cell growth at 10 uM after 48 hrs by sulforhodamine B assay; conditions: SK-OV-3, 48 h, read-out: Activity
UO-31 [5] = test: Cytotoxicity against human UO31 cells assessed as cell growth at 1 uM after 48 hrs by sulforhodamine B assay; conditions: UO-31, 48 h, read-out: Activity
OVCAR-4 = test: Cytotoxicity against human OVCAR4 cells assessed as cell growth at 10 uM after 48 hrs by sulforhodamine B assay; conditions: OVCAR-4, 48 h, read-out: Activity
786-0 = test: Cytotoxicity against human 786-0 cells assessed as cell growth at 0.01 uM after 48 hrs by sulforhodamine B assay; conditions: 786-0, 48 h, read-out: Activity; method in brief: as §2
TK-10 [6] = test: Growth inhibition of human TK10 cells after 48 hrs by sulforhodamine B assay; conditions: TK-10, 48 h; for CC50: read-out: LC50 (the source's name); method in brief: as §3
OVCAR-8 = test: Growth inhibition of human OVCAR8 cells after 48 hrs by sulforhodamine B assay; conditions: OVCAR-8, 48 h; method in brief: as §3
SF-268 = test: Growth inhibition of human SF268 cells after 48 hrs by sulforhodamine B assay; conditions: SF-268, 48 h; method in brief: as §3
PC-3 = test: Cytotoxicity against human PC3 cells assessed as cell growth at 0.1 uM after 48 hrs by sulforhodamine B assay; conditions: PC-3, 48 h, read-out: Activity
HT-29 [7] = test: Cytotoxicity against human HT-29 cells assessed as cell growth at 10 '-5 M after 48 hrs by sulforhodamine B assay; conditions: HT-29, 48 h, read-out: Activity; method in brief: as §1
SF-539 = test: Cytotoxicity against human SF539 cells assessed as cell growth at 0.1 uM after 48 hrs by sulforhodamine B assay; conditions: SF-539, 48 h, read-out: Activity
HT-29 [8] = test: Cytotoxicity against human HT-29 cells assessed as cell growth at 0.01 uM after 48 hrs by sulforhodamine B assay; conditions: HT-29, 48 h, read-out: Activity
Method in brief: (§4)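 Five-dose NCI panel run at 0.01, 0.1, 1, 10 and 100 µM. Cells were in RPMI 1640 with 5% FBS and 2 mM L-glutamine, seeded at 5000–40,000 cells/well and pre-incubated 24 h. Drug was diluted from a DMSO stock into medium with 50 µg/ml gentamicin. Exposure was 48 h at 37 °C, 5% CO2. Cells were fixed with cold TCA and stained with 0.4% SRB, read at 515 nm. Percent growth came from time-zero, control and test absorbances.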

TK-10 [9] = test: Cytotoxicity against human TK10 cells assessed as cell growth at 0.1 uM after 48 hrs by sulforhodamine B assay; conditions: TK-10, 48 h, read-out: Activity
SK-OV-3 [10] = test: Cytotoxicity against human SKOV3 cells assessed as cell growth at 1 uM after 48 hrs by sulforhodamine B assay; conditions: SK-OV-3, 48 h, read-out: Activity
KM12 [11] = test: Cytotoxicity against human KM12 cells assessed as cell growth at 1 uM after 48 hrs by sulforhodamine B assay; conditions: KM12, 48 h, read-out: Activity
RPMI-8226 = test: Cytotoxicity against human RPMI8226 cells assessed as cell growth at 0.01 uM after 48 hrs by sulforhodamine B assay; conditions: RPMI-8226, 48 h, read-out: Activity
UACC-62 = test: Cytotoxicity against human UACC62 cells assessed as cell growth at 100 uM after 48 hrs by sulforhodamine B assay; conditions: UACC-62, 48 h, read-out: Activity
SR = test: Cytotoxicity against human SR cells assessed as cell growth at 100 uM after 48 hrs by sulforhodamine B assay; conditions: read-out: Activity
NCI-H460 = test: Cytotoxicity against human NCI-H460 cells assessed as cell growth at 10 uM after 48 hrs by sulforhodamine B assay; conditions: NCI-H460, 48 h, read-out: Activity
RXF 393 = test: Cytotoxicity against human RXF393 cells assessed as cell growth at 0.01 uM after 48 hrs by sulforhodamine B assay; conditions: RXF 393, 48 h, read-out: Activity
HT-29 [12] = test: Cytotoxicity against human HT-29 cells assessed as cell growth at 10 uM after 48 hrs by sulforhodamine B assay; conditions: HT-29, 48 h, read-out: Activity; method in brief: as §4

Row | Structure (SMILES) | growth at 10 µM (DU-145) [%] | growth at 1 µM (SW-620) [%] | growth at 100 µM (A498) [%] | growth at 10 µM (UO-31 [1]) [%] | growth at 0.1 µM (KM12 [2]) [%] | growth at 10 µM (COLO 205) [%] | growth at 100 µM (KM12 [3]) [%] | LC50 (EKVX) [µM] | TGI (EKVX) [µM] | growth at 10 µM (SK-OV-3 [4]) [%] | growth at 1 µM (UO-31 [5]) [%] | growth at 10 µM (OVCAR-4) [%] | growth at 0.01 µM (786-0) [%] | GI50 (TK-10 [6]) [µM] | TGI (TK-10 [6]) [µM] | CC50 (TK-10 [6]) [µM] | GI50 (OVCAR-8) [µM] | TGI (OVCAR-8) [µM] | GI50 (SF-268) [µM] | LC50 (concentration killing 50% of the starting cells) (SF-268) [µM] | also measured
1 | Cc1ccc2nc(Nc3c(C)cccc3C)sc2c1 | 62.1 | 49 | 60 | 43.7 | 103 | 49 | 48 | > 100 | > 100 | 47 | 73 | 55 | 97 | > 100 | > 100 | > 100 | 57.9 | > 100 | 29.3 | > 100 | CC50 (OVCAR-8; read-out: LC50 (the source's name)): > 100 µM; TGI (SF-268): > 100 µM; growth at 0.1 µM (PC-3): 94%; growth at 10 µM (HT-29 [7]): 9.15%; growth at 0.1 µM (SF-539): 97%; growth at 0.01 µM (HT-29 [8]): 98%; growth at 0.1 µM (TK-10 [9]): 94%; growth at 1 µM (SK-OV-3 [10]): 91%; growth at 1 µM (KM12 [11]): 55%; growth at 0.01 µM (RPMI-8226): 101%; growth at 100 µM (UACC-62): 37%; growth at 100 µM (SR): 22%; growth at 10 µM (NCI-H460): 22%; growth at 0.01 µM (RXF 393): 94%; growth at 10 µM (HT-29 [12]): 10%
2 | Clc1cccc(Cl)c1Nc1nc2cccc(Cl)c2s1 | -7.04 | 69 | -92 | -55.1 | 101 | -91 | -98 | 4.26 | 1.4 | -89 | 26 | -90 | 106 | 1.16 | 2.57 | 5.67 | 1.15 | 2.83 | 1.2 | 5.66 | GI50 (EKVX): 0.299 µM; TGI (SF-268): 2.61 µM; growth at 0.1 µM (PC-3): 81%; growth at 10 µM (HT-29 [7]): -67.6%; growth at 0.1 µM (SF-539): 100%; growth at 0.01 µM (HT-29 [8]): 100%; growth at 0.1 µM (TK-10 [9]): 94%; growth at 1 µM (SK-OV-3 [10]): 86%; growth at 1 µM (KM12 [11]): 62%; growth at 0.01 µM (RPMI-8226): 103%; growth at 100 µM (UACC-62): -94%; growth at 100 µM (SR): -32%; growth at 10 µM (NCI-H460): -75%; growth at 0.01 µM (RXF 393): 94%; growth at 10 µM (HT-29 [12]): -71%
